ChEMBL document CHEMBL4118021, “Studies of TAK1-centered polypharmacology with novel covalent TAK1 inhibitors” (Bioorg Med Chem, 2017)

Experiments:
Assay type in all cases: cell-based
[1] = molecular target: Tyrosine-protein kinase Yes (Homo sapiens) (UniProt P07947); assay: Inhibition of YES in human SKCO1 cells at 1 uM after 4 hrs using biotin labeled QGAKFPIKWTAPEAALYGR probe by mass-spectrometric analysis relative to control
[2] = molecular target: T1, Serine/threonine-protein kinase LATS1 (Homo sapiens) (UniProt O95835); assay: Inhibition of LATS1 in human SKCO1 cells at 1 uM after 4 hrs using biotin labeled ALYATKTLR probe by mass-spectrometric analysis relative to control
T1 sequence (whole entry): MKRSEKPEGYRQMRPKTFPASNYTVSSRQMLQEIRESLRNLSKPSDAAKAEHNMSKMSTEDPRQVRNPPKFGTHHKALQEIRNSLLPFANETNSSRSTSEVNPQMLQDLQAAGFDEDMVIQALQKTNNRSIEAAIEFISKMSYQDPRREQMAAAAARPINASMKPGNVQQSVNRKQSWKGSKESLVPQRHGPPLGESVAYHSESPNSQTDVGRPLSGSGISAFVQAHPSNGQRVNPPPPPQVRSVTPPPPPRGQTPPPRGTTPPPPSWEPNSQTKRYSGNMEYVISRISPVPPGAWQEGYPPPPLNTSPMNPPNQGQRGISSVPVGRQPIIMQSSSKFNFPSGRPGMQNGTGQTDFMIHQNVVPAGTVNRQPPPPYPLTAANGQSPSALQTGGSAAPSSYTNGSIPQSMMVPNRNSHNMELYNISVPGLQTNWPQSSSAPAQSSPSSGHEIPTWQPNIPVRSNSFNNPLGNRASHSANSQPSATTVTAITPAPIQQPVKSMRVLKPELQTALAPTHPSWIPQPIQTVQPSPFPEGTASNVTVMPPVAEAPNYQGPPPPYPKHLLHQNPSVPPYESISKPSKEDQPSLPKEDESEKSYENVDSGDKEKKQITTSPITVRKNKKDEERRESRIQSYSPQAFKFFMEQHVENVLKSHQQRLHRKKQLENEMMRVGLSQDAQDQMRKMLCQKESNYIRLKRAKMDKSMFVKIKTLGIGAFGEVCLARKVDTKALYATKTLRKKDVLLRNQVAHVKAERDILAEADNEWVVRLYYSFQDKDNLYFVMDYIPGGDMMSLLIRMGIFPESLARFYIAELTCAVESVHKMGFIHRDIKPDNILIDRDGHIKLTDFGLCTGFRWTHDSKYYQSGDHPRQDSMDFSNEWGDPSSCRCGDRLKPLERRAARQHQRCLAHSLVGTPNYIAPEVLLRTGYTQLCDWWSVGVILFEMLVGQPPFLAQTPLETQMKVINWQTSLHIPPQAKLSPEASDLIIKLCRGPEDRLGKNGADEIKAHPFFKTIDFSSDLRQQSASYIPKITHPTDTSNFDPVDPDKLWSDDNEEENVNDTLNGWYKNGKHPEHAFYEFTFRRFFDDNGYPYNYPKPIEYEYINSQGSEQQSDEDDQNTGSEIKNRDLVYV

[3] = molecular target: T2, Serine/threonine-protein kinase 4 (Homo sapiens) (UniProt Q13043); assay: Inhibition of MST1 in human SKCO1 cells at 1 uM after 4 hrs using biotin labeled ETGQIVAIKQVPVESDLQEIIK probe by mass-spectrometric analysis relative to control
T2 sequence (whole entry): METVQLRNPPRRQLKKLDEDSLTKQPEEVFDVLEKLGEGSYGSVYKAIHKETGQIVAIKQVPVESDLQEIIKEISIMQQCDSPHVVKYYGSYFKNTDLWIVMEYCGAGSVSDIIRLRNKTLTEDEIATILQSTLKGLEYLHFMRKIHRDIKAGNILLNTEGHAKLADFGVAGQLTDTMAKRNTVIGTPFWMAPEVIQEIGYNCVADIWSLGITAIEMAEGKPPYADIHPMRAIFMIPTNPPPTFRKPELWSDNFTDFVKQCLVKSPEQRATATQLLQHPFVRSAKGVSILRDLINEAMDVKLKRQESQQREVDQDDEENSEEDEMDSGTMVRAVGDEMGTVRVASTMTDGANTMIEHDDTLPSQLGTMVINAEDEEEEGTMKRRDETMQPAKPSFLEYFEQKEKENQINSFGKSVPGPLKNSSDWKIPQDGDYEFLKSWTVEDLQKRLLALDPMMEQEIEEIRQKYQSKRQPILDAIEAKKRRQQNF
Outline: (§1)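 Live SK-CO-1 cells exposed to compound at 1 μM or DMSO for 4 h (KiNativ). Lysates then labeled with lysine-reactive ATP/ADP-biotin probe, and probe-labeled kinase peptides quantified by mass spectrometry. Percent inhibition of probe-dependent recovery calculated relative to DMSO-treated cells.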

[4] = molecular target: T3, EKC/KEOPS complex subunit TP53RK (Homo sapiens) (UniProt Q96S44); assay: Inhibition of PRPK in human SKCO1 cells at 1 uM after 4 hrs using biotin labeled FLSGLELVKQGAEAR probe by mass-spectrometric analysis relative to control; outline: as §1
T3 sequence (whole entry): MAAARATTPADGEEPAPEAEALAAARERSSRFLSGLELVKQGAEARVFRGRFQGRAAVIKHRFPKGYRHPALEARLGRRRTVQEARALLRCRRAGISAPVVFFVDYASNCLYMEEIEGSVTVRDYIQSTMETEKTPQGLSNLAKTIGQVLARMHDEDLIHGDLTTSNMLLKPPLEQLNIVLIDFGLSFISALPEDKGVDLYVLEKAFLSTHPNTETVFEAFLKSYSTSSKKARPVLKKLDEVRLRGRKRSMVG

Sequence of Tyrosine-protein kinase Yes (Homo sapiens) (P07947 2-543 limits assumed): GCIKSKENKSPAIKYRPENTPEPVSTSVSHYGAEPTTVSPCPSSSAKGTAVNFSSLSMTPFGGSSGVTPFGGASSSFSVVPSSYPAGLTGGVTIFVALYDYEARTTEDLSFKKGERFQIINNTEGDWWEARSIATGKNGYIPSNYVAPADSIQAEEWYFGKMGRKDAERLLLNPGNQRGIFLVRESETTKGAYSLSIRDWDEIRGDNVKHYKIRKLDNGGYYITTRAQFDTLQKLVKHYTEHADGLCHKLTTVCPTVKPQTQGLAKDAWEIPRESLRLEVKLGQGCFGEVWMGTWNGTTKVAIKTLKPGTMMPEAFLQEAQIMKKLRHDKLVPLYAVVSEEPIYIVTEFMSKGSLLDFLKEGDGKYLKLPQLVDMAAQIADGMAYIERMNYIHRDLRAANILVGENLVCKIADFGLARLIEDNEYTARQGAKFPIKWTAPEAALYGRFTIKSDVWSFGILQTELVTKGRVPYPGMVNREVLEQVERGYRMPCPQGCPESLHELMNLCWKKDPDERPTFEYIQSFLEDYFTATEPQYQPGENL

Row | Structure (SMILES) | inhibition [1] [%] | inhibition [2] [%] | inhibition [3] [%] | inhibition [4] [%]
1 | C=CC(=O)Nc1ccccc1Nc1nc(Nc2ccc(N3CCN(C)CC3)cc2)ncc1Cl | 50.5 | 17.5 | -6.4 | 42.1
2 | COc1cc(O)c2c(c1)/C=C/C[C@H](O)[C@H](O)C(=O)/C=C\C[C@H](C)OC2=O | 8.5 | 9.9 | -4.7 | 46.7
3 | C=CC(=O)Nc1ccccc1Oc1nc(Nc2cnn(CCOC)c2)ncc1Cl | -0.9 | 5.3 | -0.9 | 46.6
